Series [1] addresses T1, CHIP (Homo sapiens, UniProt Q9UNE7).
T1 sequence (Q9UNE7 1-303): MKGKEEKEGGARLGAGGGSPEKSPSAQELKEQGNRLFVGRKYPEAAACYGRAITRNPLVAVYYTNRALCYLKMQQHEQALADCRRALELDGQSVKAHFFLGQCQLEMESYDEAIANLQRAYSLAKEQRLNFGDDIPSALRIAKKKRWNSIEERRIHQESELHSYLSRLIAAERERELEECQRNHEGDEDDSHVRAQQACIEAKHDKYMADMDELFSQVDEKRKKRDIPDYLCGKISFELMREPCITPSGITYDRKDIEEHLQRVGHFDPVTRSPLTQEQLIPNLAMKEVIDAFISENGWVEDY
As to the kind of experiment: Fluorescence polarization. It is filed as binding. The following applies: FP, 20 nM tracer, Figure 2. Background: Fluorescence polarisation rises when a labelled molecule tumbles more slowly, as on binding a larger partner.

The nature of series [2]: 15N relaxation measurements, oligomeric state. It is filed as physicochemical. The following applies: 15N relaxation experiments.
The target in series [3] is T1, CHIP. As to the kind of experiment: Biolayer interferometry. The following applies: for Binding to CHIP (in words): BLI, Figure 1d / Figure 5. Format: binding. In general terms: In BLI a coated tip is dipped into the sample, and binding shifts an interference pattern.
The subject of series [4] is CHIP. As to the kind of experiment: 1H-15N TROSY NMR of 15N-labeled Hsc70 with CHIP. As to conditions: for Change of C-terminal resonances on CHIP binding (in words): residues 639-646 (GPTIEEVD). It is filed as binding, Human. In outline: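 800 MHz TROSY of 15N full-length Hsc70 (uncleaved His tag) in 50 mM K2PO4, 110 µM NRLLLTG, 1 mM ADP, 5 mM MgCl2, 10 mM KCl, 0.02% NaN3, pH 7.2. Spectra: Hsc70 alone at 100 µM (12 h); Hsc70:CHIP 57:21 µM and 40:30 µM (52 h each); 67 µM 1:1 with CHIP; 60 µM 1:1:1 with UbcH5. Tail assigned from 250 µM triple-labelled Hsc70(391–646) 3D spectra at 30 °C.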

The test system of series [5] is CHIP. As to the kind of experiment: 1D 15N NMR relaxation of Hsc70 with or without CHIP. On the set-up: species or system Human. The following applies: 15N relaxation. The method, boiled down: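 15N-labelled full-length Hsc70 with uncleaved N-terminal His tag, 67 µM in 50 mM K2PO4, 200 µM NRLLLTG, 1 mM ADP, 5 mM MgCl2, 10 mM KCl, 0.02% NaN3, pH 7.2, 25 °C, with or without CHIP, at 800 MHz. 1D 15N R1 (10 h) and R2 (4.5 h) experiments were run, plus CSA/dipolar cross-correlated relaxation (T 10.2 ms). The 9.6–8.6 and 8.6–7.8 ppm regions were integrated and fitted single-exponentially, with jackknife errors.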

Series [6] addresses T2, CHIP (C-terminus of Hsc70 Interacting Protein), full-length human (human, UniProt Q9UNE7 1-303).
T2 sequence (looked up): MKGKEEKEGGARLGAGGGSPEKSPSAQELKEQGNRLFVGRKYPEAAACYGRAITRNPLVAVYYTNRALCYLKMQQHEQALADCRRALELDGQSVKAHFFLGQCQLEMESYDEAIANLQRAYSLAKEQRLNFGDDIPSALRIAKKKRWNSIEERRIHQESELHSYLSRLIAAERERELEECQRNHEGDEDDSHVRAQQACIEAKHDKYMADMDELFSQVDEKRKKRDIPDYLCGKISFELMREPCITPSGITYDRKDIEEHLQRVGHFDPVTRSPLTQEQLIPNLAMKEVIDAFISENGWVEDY
As to the kind of experiment: fluorescence polarisation.

Entries after “also recorded” stand apart in the source; their conditions may differ. Primed or numbered codes have the meaning given here. No end group written: not given here. 5FAM′ = 5-carboxyfluorescein

For 5FAM-DVEEM, the figures for the “Binding / affinity of fluorescent probes for CHIP (in words)” value on CHIP [1] and at CHIP [1] (listed as DVEEM) were “no affinity for CHIP” and “had no affinity for CHIP”, respectively.
For the molecule 5FAM-MEEVD, the “Binding / affinity of fluorescent probes for CHIP (in words)” value is reported as “nearly identical affinity to the longer peptide” at CHIP [1] and “binds with affinity equal to that of the longer probe” at CHIP [1] (listed as MEEVD).
For “SBD: substrate-binding domain, Hsc70 residues 391–646”, in series [2], the “Oligomeric state (in words)” value is on record as “dimeric”.
For the molecule “Hsc70ΔEEVD: Hsc70 mutant lacking the EEVD sequence”, the “Binding to CHIP (in words)” value with CHIP [3] is reported as “Neither the Hsc70ΔSBD, nor the Hsc70ΔEEVD mutant displayed any ability to bind CHIP; also recorded: cannot bind CHIP”.
With “NBD: nucleotide-binding domain, Hsc70 residues 1–383”, the “Binding to CHIP (in words)” value with CHIP [3] (listed as Hsc70ΔSBD) is “Neither the Hsc70ΔSBD, nor the Hsc70ΔEEVD mutant displayed any ability to bind CHIP; also recorded: cannot bind CHIP”.
As for “wtHsc70: Human full-length Hsc70 (HspA8; 1–646)”, the “Oligomeric state (in words)” value in series [2] is given as “monomeric at 100 µM”. Moreover, the “Change of TROSY spectrum on addition of UbcH5c or excess CHIP (in words)” value in the series on CHIP [4] (1:1:1 15N Hsc70, CHIP and UbcH5c, 60 µM, or excess CHIP (data not shown)) is given as “does not further change the spectrum”. Besides, in the series with CHIP [4] (800 MHz, ADP and NRLLLTG bound state, pH 7.2, 25°C, 1:1 wtHsc70:CHIP), the “Change of TROSY spectrum on CHIP binding (in words)” value is “barely distinguishable from that of wtHsc70 alone”. The “Change of resonances of residues 616–636 on CHIP binding (in words)” value in the series on CHIP [4] (assigned upstream residues 616–636 of unstructured tail) is “remained visible and relatively unaffected by the presence of CHIP”. Further, the entries for the “Change of C-terminal resonances on CHIP binding (in words)” value in the series with CHIP [4] and in the series on CHIP [4] (listed as Hsc70) were “progressively disappear upon complex formation; also recorded: disappear from the wtHsc70 NMR spectrum” and “disappear from the NMR spectrum”, respectively. Moreover, the “Rotational correlation time of structured area with vs without CHIP (in words)” value with CHIP [5] was “not increased upon binding to CHIP”. Further, the Hsc70-CHIP binding stoichiometry entry with CHIP [3] (Hsc70 per CHIP) is listed as “two molecules of Hsc70”. The same molecule showed a Kd in the series with CHIP [3] (abstract, binding of Hsc70 to CHIP) of around 60 nM. The “Slower dissociation than C-terminal peptide” value with CHIP [3] (koff, wtHsc70 vs C-terminal peptide) is recorded as ~ 5 fold. For the same molecule, in the series with CHIP [3] (two molecules of Hsc70 and CHIP homodimer), the “Apparent molecular weight of the Hsc70-CHIP complex” value came out at 210 kDa. Besides, in the series with CHIP [3] (wtHsc70 vs C-terminal peptide), the “Increase in binding free energy relative to isolated C-terminal peptide” value came out at 1.08 kcal/M. In the series with CHIP [3] (wtHsc70 vs isolated peptide), the “Extra binding free energy beyond EEVD” value is 1.08 kcal/mol.

B1: 5FAM-DDTSRMEEVD (Hsp90α-derived C-terminus, residues 723-732) (peptide)
peptide: {5FAM′}-DDTSRMEEVD
For the molecule B1, in series [6], the binding result is given as “binds”.

B2: 5FAM-MEEVD (peptide)
peptide: {5FAM′}-MEEVD
Consider B2, for which the Kd in series [6] is 1500 ± 76 nM.

In general, Kd refers to the free concentration of one partner at which half of the binding sites on the other are occupied at equilibrium, for simple one-to-one binding. A low value points to higher affinity.

Values taken from paper PMC3856692 (Biochemistry, 2013).
